T1: DHBDAXX (residues 55-144 hDAXX) (Homo sapiens, UniProt Q9UER7)
T1 sequence (Q9UER7 55-144): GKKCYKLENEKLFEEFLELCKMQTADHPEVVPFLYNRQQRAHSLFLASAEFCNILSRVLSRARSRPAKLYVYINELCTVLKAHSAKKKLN

B1: DAXX Interacting Domain of ATRX (DID_(ATRX), residues 1190-1325 hATRX) (domain or fragment, human, UniProt P46100 1190-1325, looked up)
chain: RTSTKRKQADITSSSSSDIEDDDQNSIGEGSSDEQKIKPVTENLVLSSHTGFCQSSGDEALSKSVPVTVDDDDDDNDPENRIAKKMLLEEIKANLSSDEDGSSDDEPEEGKKRTGKQNEENPGDEEAKNQVNSESD
B2: DIDATRX: DAXX Interacting Domain of ATRX, residues 1190–1325 hATRX, recombinant (protein)
chain: B1 chain
modifications: left off: His6, N-terminal, state not stated
B3: ATRX (1255–1284) peptide (peptide, UniProt P46100 1255-1284, looked up)
peptide: PVTVDDDDDDNDPENRIAKKMLLEEIKANL
B4: ATRX (1263–1290) peptide (peptide, UniProt P46100 1263-1290, looked up)
peptide: DDNDPENRIAKKMLLEEIKANLSSDEDG
B5: ATRX (1267–1284) peptide (peptide, UniProt P46100 1267-1284, looked up)
peptide: PENRIAKKMLLEEIKANL
B6: ATRX (1255–1289) peptide (peptide, UniProt P46100 1255-1289, looked up)
peptide: PVTVDDDDDDNDPENRIAKKMLLEEIKANLSSDED
B7: ATRX (1261–1290) peptide (peptide, UniProt P46100 1261-1290, looked up)
peptide: DDDDNDPENRIAKKMLLEEIKANLSSDEDG
B8: PEP_(ATRX), peptide fragment of ATRX (1264–1285) (peptide, UniProt P46100 1264-1285, looked up)
peptide: DNDPENRIAKKMLLEEIKANLS
B9: ATRX (1267–1290) peptide (peptide, UniProt P46100 1267-1290, looked up)
peptide: PENRIAKKMLLEEIKANLSSDEDG
B10: DAXX Helical Bundle domain (DHB_(DAXX), residues 55-144 hDAXX) (domain or fragment, human, UniProt Q9UER7 55-144, looked up)
chain: T1 sequence (Q9UER7 55-144)
B11: ATRX (1265–1290) peptide (peptide, UniProt P46100 1265-1290, looked up)
peptide: NDPENRIAKKMLLEEIKANLSSDEDG

Values after ≈ are worked out from the molar mass of the structure shown.

One data set concerns HCT116 cells. The data set is described as follows: Lactate dehydrogenase. The format is cell-based. Conditions: chloroalkane versions, 2% serum, 4 and 24 h. In a few lines: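 HCT116 cells were seeded at 5000 per well in DMEM/10% FCS for 24 h, then switched to medium with 2% FCS. They were given titrated peptide (up to 50 μM; 1% v/v DMSO final) for 4 or 24 h, with 1% DMSO-only controls. Released LDH was measured by colorimetric kit and normalised to 0.1% Triton X-100 lysis. Mean of three independent measurements ± 1 SD.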

In data set [1] the target is T1, DHBDAXX (residues 55-144 hDAXX). As to the kind of experiment: Fluorescence polarisation saturation binding of FAM-labelled peptide to DHBDAXX. Conditions: fluorescence anisotropy Kd. Background: In fluorescence polarisation assays a small probe gives low polarisation when free and higher when bound to something large.
Data set [2] in a line: Solubility limit of stitched peptides. The conditions noted are these: peptides synthesized with an N-terminal FAM moiety; method not described. In kind it is physicochemical.
The target of data set [3] is B10. The data set is described as follows: ITC. (In general: Isothermal titration calorimetry measures the heat released or taken up as one component is titrated into another.)
Data set [4] addresses T1, DHBDAXX (residues 55-144 hDAXX). The data set is described as follows: Isothermal titration calorimetry. The format is binding. Conditions: ITC, 25 °C, ATRX fragments (Table 1), no unit in table.
Data set [5] shares this target. Conditions: read-out: Kd (competitive binding affinity); competitive displacement of FAM-SPEP7 from DHBDAXX.
In data set [6] the target is B1. The data set is described as follows: ITC.
The target in data set [7] is B1. As to the kind of experiment: fluorescence polarisation.

The term Kd denotes the equilibrium constant for the complex coming apart.

For the molecule `CC[C@H](C)[C@@H]1NC(=O)[C@H](CCC(=O)O)NC(=O)[C@H](C)NC(=O)[C@H](CC(C)C)NC(=O)[C@H](CC(C)C)NC(=O)[C@H](C)NC(=O)C2(CCCC=CCCCCCC[C@@](C)(C(=O)N[C@@H](C)C(=O)N[C@@H](CC(N)=O)C(=O)N[C@@H](CC(C)C)C(=O)N[C@@H](CO)C(N)=O)NC1=O)CCCC=CCCC[C@](C)(NC(=O)[C@H](CC(N)=O)NC(=O)[C@H](CCC(=O)O)NC(=O)[C@@H]1CCCN1C(=O)[C@@H](N)CC(N)=O)C(=O)N[C@@H]([C@@H](C)CC)C(=O)N[C@@H](C)C(=O)N[C@@H](CCCCN)C(=O)N2` (some centres unmarked) [STPEP7], in the data set with HCT116 cells, the “cellular toxicity (LDH release)” value is “no significant cellular toxicity”. Besides, in data set [1], the “fold decrease in binding compared to FAM-SPEP7” value is on record as about 7 fold. In data set [2], the solubility limit turned out to be 49 µM (≈ 110 µg/mL).
With `CC[C@H](C)[C@@H]1NC(=O)[C@H](CCC(=O)O)NC(=O)[C@H](C)NC(=O)[C@H](CC(C)C)NC(=O)[C@H](CC(C)C)NC(=O)C2(CCCC=CCCCCCC[C@@](C)(C(=O)N[C@@H](CC(N)=O)C(=O)N[C@@H](CC(C)C)C(=O)N[C@@H](CO)C(N)=O)NC(=O)[C@H](CCCCN)NC1=O)CCCC=CCCC[C@](C)(NC(=O)[C@H](CCCNC(=N)N)NC(=O)[C@H](CC(N)=O)NC(=O)[C@H](CCC(=O)O)NC(=O)[C@@H]1CCCN1C(=O)[C@H](CC(=O)O)NC(=O)[C@H](CC(N)=O)NC(=O)[C@@H](N)CC(=O)O)C(=O)N[C@@H](C)C(=O)N[C@@H](CCCCN)C(=O)N[C@@H](CCCCN)C(=O)N2` (some centres unmarked) [STPEP2], the “cellular toxicity (LDH release)” value in the data set on HCT116 cells was “no significant cellular toxicity”. In data set [2], this molecule gave a solubility limit of 11 µM (≈ 28.9 µg/mL).
In data set [3], B1 gave a dH of -49 kJ/mol.
In the case of B2, in data set [4], the ΔG is reported as −9.69 and the “−TΔS” value was 2.06. The ΔH in data set [4] (error in parentheses) is given as −11.7 (0.10). In addition, the Kd in data set [5] is 0.193 µM.
Consider B3, for which the dH in data set [3] is -44.4 kJ/mol.
Molecule B4 came in with a dH in data set [3] of -56.1 kJ/mol.
Turning to B5, the dH in data set [3] was -38.9 kJ/mol.
Still for that read-out and setting: the figure for B6 is -51 kJ/mol; for B7 it is -57.7 kJ/mol.
Still for that read-out and setting: the figure for B8 is -55.6 kJ/mol.
Still for that read-out and setting: with B9 the figure was -49.8 kJ/mol.
Consider B10, for which the figures for the Kd in data set [6] and in data set [7] were 0.08 µM and 0.193 µM, respectively.
In the case of B11, the dH in data set [3] was -55.6 kJ/mol.
